Shown are actives, neighbours in structure and some others; about 4.5% of the full set was active somewhere.
NS3 helicase inh: HCV NS3 helicase inhibition; NS3 helicase DNA unwinding, Cy5 molecular beacon fluorescence; inhibition, % at 10.9 µM; 290,000 tested, 0.56% active; AID 1800;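 active = inhibition above the mean of all tested compounds plus 3 SD, set per campaign, cut at about 35% in these data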;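 also: 0% = DMSO wells and 100% = thioflavine S control wells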
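Measured by: Cy5 fluorescence, 0 and 60 min reads / Assay system: NS3 helicase fragment of HCV / Control set: low DMSO, high thioflavine S at 110 µM / Times: 1 h reaction at 25 °C, ATP-initiated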
PfM18AAP inh: PfM18AAP enzyme inhibition | recombinant PfM18AAP, H-Glu-NHMec fluorogenic cleavage | inhibition, % at 7.35 µM | 290,000 tested, 1.2% active | AID 1822;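 active = inhibition above the campaign mean inhibition over all tested compounds plus 3 SD, cut at about 28% in these data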;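 also: 0% = plate median of test compound wells and 100% = 2 mM ZnCl2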
XBP1 UPR activ: adaptive UPR (XBP1) activation; AID 463104; CHO-XBP1 luciferase reporter, IRE1-XBP1 UPR activation, luminescence; percent of tunicamycin response, DMSO as zero; 330,000 tested, 0.33% active; activation, % at 20 µM;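 active = versus positive control, 20 µM dose yields 30% or more activation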;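 also: 100% = tunicamycin at 10 µg/mL and 0% = DMSO only wells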
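Material – CHO cell line with stable XBP1 luciferase reporter · Buffer or medium – F12 plus 10% FBS · Compound – single point, 20 µM final compound, 1% DMSO · Schedule – 16-18 h cell attachment at 37 °C, then 6 h compound exposure · Signal – Steady-Glo luminescence read · Benchmarks – high control tunicamycin 10 µg/mL final, low control DMSO vehicle only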
CHOP UPR activ: activators of apoptotic arm of unfolded protein response (CHOP) | CHO-CHOP luciferase reporter, UPR activation, luminescence; percent of tunicamycin response over DMSO baseline | activation, % at 10 µM | 330,000 tested, 0.34% active;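 active = at 10 µM dose, activation of 40% or more, normalized to positive control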;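 also: 100% = tunicamycin at 10 µg/mL and 0% = DMSO alone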
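System: CHO-CHOP luciferase reporter cell line | Buffer or medium: F12 medium containing 10% fetal bovine serum | Doses: One dose, 10 µM in 0.5% DMSO | Times: 6 h compound exposure at 37 °C after overnight seeding | Signal: Luciferase luminescence | Read-out: % activation vs tunicamycin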
CHOP inhibitor: blocks CHOP induction under ER stress | CHO-K1 CHOP-promoter luciferase, tunicamycin-induced, 15-18 h | inhibition, % at 10 µM | 220,000 tested, 3.8% active | AID 2732;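 active = compounds that reduced the stress-induced luciferase reporter signal by more than about 70% of percent inhibition, limit read from the data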;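 also: 0% = tunicamycin plus vehicle and 100% = wells without tunicamycin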
p97 ATPase inh: blocks human p97 ATPase activity; P55072; recombinant p97 ATPase, Kinase-Glo ATP luminescence, 3 h; inhibition, % at 8 µM; 220,000 tested, 0.42% active; AID 1481; in the data active = inhibition above about 15%;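 also: 0% = DMSO vehicle and 100% = wells lacking enzyme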
Target sequence (P55072 whole entry, looked up): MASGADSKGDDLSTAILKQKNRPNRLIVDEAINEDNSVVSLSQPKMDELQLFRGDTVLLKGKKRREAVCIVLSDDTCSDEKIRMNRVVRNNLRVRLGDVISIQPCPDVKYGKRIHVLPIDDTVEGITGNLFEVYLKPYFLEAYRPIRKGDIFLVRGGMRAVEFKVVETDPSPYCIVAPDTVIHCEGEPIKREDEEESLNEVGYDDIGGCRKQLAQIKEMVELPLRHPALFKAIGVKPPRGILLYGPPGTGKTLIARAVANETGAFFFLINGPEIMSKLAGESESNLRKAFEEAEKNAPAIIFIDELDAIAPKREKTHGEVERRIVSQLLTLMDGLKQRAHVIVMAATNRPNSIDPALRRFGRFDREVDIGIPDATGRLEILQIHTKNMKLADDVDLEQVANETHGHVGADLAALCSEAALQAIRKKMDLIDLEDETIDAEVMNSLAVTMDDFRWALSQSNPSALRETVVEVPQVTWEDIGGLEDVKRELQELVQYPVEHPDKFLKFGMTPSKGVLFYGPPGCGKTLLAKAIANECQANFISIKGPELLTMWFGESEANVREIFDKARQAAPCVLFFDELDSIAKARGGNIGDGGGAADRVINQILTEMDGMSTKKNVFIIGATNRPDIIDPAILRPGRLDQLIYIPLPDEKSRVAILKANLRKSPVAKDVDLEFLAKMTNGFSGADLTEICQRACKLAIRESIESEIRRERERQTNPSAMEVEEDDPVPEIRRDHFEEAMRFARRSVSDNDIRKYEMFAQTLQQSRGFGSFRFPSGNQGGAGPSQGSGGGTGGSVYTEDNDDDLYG
CHOP confirm: confirmation of CHOP induction inhibitors; shares compounds with CHOP inhibitor; CHO-CHOP promoter luciferase reporter, tunicamycin-induced, luminescence; inhibition, % at 10 µM; 2,100 tested, 45% active;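 active = mean of three repeat readings of reporter signal inhibition above a set limit, cut at about 70% in these data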;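 also: 0% = tunicamycin plus vehicle and 100% = wells lacking tunicamycin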
An asterisk follows results filed as active; x = no result given.

SMILES	NS3 helicase inh	PfM18AAP inh	XBP1 UPR activ	CHOP UPR activ	CHOP inhibitor	p97 ATPase inh	CHOP confirm
CC(=O)/C=C/n1c(=S)oc2ccccc21	-1.4	-5.2	x	x	106.1*	6.1	115.8*
CC(C)Oc1cc(O)c2c(=O)c(-c3ccc(O)cc3)coc2c1	-9.4	4.7	6.2	7.7	x	0.3	19.8
CCc1ccc2c(c1)C1(NN=C(c3cccc4ccccc34)S1)C(=O)N2 (centres undefined)	-2.2	-2.3	7.5	95.2*	104.2*	2.1	63.4
CCCCCCSc1nsc(NC(=O)CCC)n1	-0.1	2.0	1.6	4.4	106.0*	-0.2	102.7*
O=c1[nH]cnc2scc(-c3ccc(-c4ccccc4)cc3)c12	0.0	6.8	x	x	96.2*	-0.2	-3.2
Clc1ccc(-n2ncc3c(NCc4ccc5c(c4)OCO5)ncnc32)cc1	-0.8	2.2	-3.5	-0.8	103.9*	-0.6	39.4
CCCCNS(=O)(=O)c1ccc2nc(-c3cccnc3)cc(C(=O)NC(C)C)c2c1	-4.0	0.8	-2.3	2.3	4.9	2.8	x
Nc1nc(NCc2ccco2)nc(Nc2ccccc2)c1[N+](=O)[O-]	1.9	-0.1	2.3	-1.6	20.2	12.7	x
O=C(c1nc2ccc(Cl)cn2c1CNCCc1cnccn1)N1CCCCCCC1	1.4	2.4	-0.5	1.1	x	x	x
CNC(=O)c1cc(S(=O)(=O)Nc2ccc3c(c2)OCO3)ccc1C	-2.6	3.0	-2.2	0.4	x	x	x
CCOC(=O)/C(=N\Nc1ccccc1[N+](=O)[O-])c1csc(N)n1	3.5	3.3	0.2	0.0	23.6	-0.2	x
Cc1cccc(NC(=S)NC2CCCCCC2)c1C	0.1	-0.9	-0.2	-0.1	-15.5	0.3	x
CSc1nnc(SCC#N)s1	-1.6	1.2	5.8	-0.6	0.2	-1.5	x
CCCn1c(SCC(=O)c2ccc3c(c2)NC(=O)CO3)nc2ccccc21	9.2	6.5	-0.3	2.4	102.7*	-4.6	4.8
CCCCCc1c(C)nc(NCc2ccccc2)[nH]c1=O	0.1	4.6	-0.1	-1.0	108.5*	8.0	134.2*
CC(C)(C)C(=O)NC(=S)Nc1cc(C(F)(F)F)ccc1N1CCOCC1	1.7	10.7	0.8	-0.1	47.0	-5.7	x
Cc1ccc(-c2cc(-c3ccc(Cl)cc3)c(C#N)c(N)n2)o1	10.7	-3.3	-1.7	0.2	97.9*	4.2	5.0
C=CCN1C(=O)c2ccc(C(=O)NCCc3ccc(F)cc3)cc2C1=O	-2.1	-0.2	0.4	2.6	x	x	x
CCCCC1=CC2=C(c3ccco3)C(=O)C(C)(OC(=O)c3ccc(OC)cc3)C(=O)C2=CN1c1ccccc1 (centres undefined)	x	x	-0.7	0.6	103.8*	x	-64.3
CC(=O)c1cccc(NC(=O)CN(C)S(=O)(=O)c2cccc3nsnc23)c1	14.0	4.2	-7.4	-1.3	x	x	x
CCC(C)[C@H](NC(=O)C1CCN(C(=O)[C@H](Cc2ccccc2)NS(=O)(=O)c2ccc(C)cc2)CC1)C(=O)O (some centres undefined)	0.5	-15.6	-4.3	0.4	x	x	x
CC1CN(S(=O)(=O)c2cccc(C(=O)OC/C(O)=C(\C#N)c3nc4ccccc4[nH]3)c2)CC(C)O1 (centres undefined)	11.0	6.3	-0.6	1.5	105.8*	-0.1	29.0
O=C(O)CCNS(=O)(=O)c1ccc2ccccc2c1	1.1	-10.8	0.9	-1.7	-3.6	3.5	x
O=C(NNC(=O)c1cccc2ccccc12)c1ccc(-c2ccccc2)cc1	-0.4	2.9	-4.3	0.9	97.9*	3.9	82.1*
CCCc1cc(C(=O)Cc2ccc(F)cc2)c(O)cc1O	16.6	10.1	0.7	-1.2	100.3*	-13.7	122.5*
SMILES	NS3 helicase inh	PfM18AAP inh	XBP1 UPR activ	CHOP UPR activ	CHOP inhibitor	p97 ATPase inh	CHOP confirm
CN(C)S(=O)(=O)c1ccc(C(=O)OCC(=O)Nc2sc3c(c2C#N)CCCCC3)cc1	4.5	-6.1	-0.2	4.0	-31.3	1.9	x
O=C(CCC(=O)c1ccccc1)NC1CCCN(Cc2ccccc2F)C1 (centres undefined)	2.2	1.5	-3.1	0.2	x	x	x
Cc1cc(C)c2c(c1)/C(=N/NS(=O)(=O)c1ccc(Br)cc1)CCC2	0.0	-10.3	0.0	0.7	105.8*	0.7	82.0*
O=C(O)c1ccccc1C(=O)NNc1ccc(Cl)cc1	-6.6	2.3	2.8	-0.4	12.2	1.6	x
CCn1c(=O)n(CC)c2cc(N3CCCC3)c(NC(=O)c3ccccc3)cc21	0.8	13.9	4.5	0.7	x	x	x
COc1ccc(C2=C/C(=C/c3cccnc3)C(=O)O2)cc1OC	-3.3	-4.8	0.3	0.3	104.6*	0.7	14.1
S=C(Nc1ccc(Br)cc1Cl)NN1CCOCC1	5.8	-16.8	-0.3	-1.1	4.3	-3.4	x
CC1C/C(=C/c2ccccn2)C(=O)/C(=C/c2ccccn2)C1 (centres undefined)	-21.8	16.6	-6.3	14.3	108.1*	-3.2	113.1*
COc1ccc(OC)c(CCNC(=O)CCc2nnc3ccc(N4CCOCC4)nn23)c1	2.5	-6.0	-4.1	1.5	x	x	x
Cc1ccc2sc(NC(=O)c3cccc(N4C(=O)CCC4=O)c3)nc2c1C	-12.9	-14.3	6.1	3.8	x	x	x
CCOc1ccc(/C=C/C2=Cc3c(sc(NC(=O)CSc4n[nH]c(N)n4)c3C#N)C(C)(C)C2)cc1	16.9	23.1	1.9	22.6	108.7*	5.3	115.6*
COc1ccc(/C=C2\SC(=O)N(CC(=O)NCCC(C)C)C2=O)cc1OC	1.5	11.4	-4.4	1.1	1.8	-14.5	x
O=C(Nc1nc2ccc(SC(F)F)cc2s1)c1ccc(NS(=O)(=O)c2ccc(F)c(F)c2)cc1	-76.5	-1.0	1.6	7.4	105.8*	1.5	-4.6
Cc1cc(NCCCN)nc(-c2ccccc2O)n1	-2.5	0.8	-0.7	-1.7	101.3*	-0.9	-10.4
Cc1cc(C)c2nc(SCC(=O)NCC3CCCO3)c(C#N)cc2c1 (centres undefined)	-2.4	-15.2	-4.6	0.2	-0.2	1.1	x
CCC(C)NC(=O)c1cccc(OCc2c(C)noc2C)c1 (centres undefined)	2.7	2.6	-1.4	-1.3	0.9	-0.3	x
COc1ccc(NC(=O)c2cc3cccc(OC)c3oc2=Nc2ccc(C(=O)O)cc2)cc1OC	-18.6	-1.8	x	x	102.9*	4.2	110.2*
CCOC(=O)c1c(NC(=O)C2=C(C)NC(=S)NC2c2ccc(CC)cc2)sc(C)c1C (centres undefined)	-31.8	-2.1	2.6	0.2	97.2*	2.9	57.1
NN/C(=C\[N+](=O)[O-])Nc1ccc(Cl)cc1	7.8	10.5	2.2	-0.9	32.3	2.2	x
CCOC(=O)c1c(C)n(C)c2cc(-c3cccc(C(F)(F)F)c3)c(O)cc12	7.0	-3.7	-1.2	-0.9	23.1	-2.6	x
Cc1ccc(-c2nnc(SCC(=O)Nc3ccc(S(=O)(=O)N4CCCCCC4)cc3)o2)cc1	6.7	1.1	0.4	0.0	100.7*	3.9	35.9

Assay outcomes: PubChem, several laboratories
